Experimental data from different studies.
Protocols differ between the studies behind these lines.
MPO: Myeloperoxidase (MPO, Homo sapiens, UniProt P05164)
Oprk1: Kappa-type opioid receptor (Oprk1, Mus musculus, UniProt P33534)
SLC6A2: Sodium-dependent noradrenaline transporter (SLC6A2, Homo sapiens, UniProt P23975)

| target | test | system | conditions | inhibition [%] | Compound |
| --- | --- | --- | --- | --- | --- |
| MPO | enzyme activity, inhibitor, fluorescence | – | 0.3704 µM | 96.2 | CC(C)OCCn1c(=S)[nH]c(=O)c2[nH]ccc21 |
| Oprk1 | ligand displacement, radioligand | – | 10 µM | 80.6 | CC(C)[C@@H](CN1CCc2ccccc2C1)NC(=O)c1cccc(-c2cccc(C#N)c2)c1 |
| SLC6A2 | ligand displacement, radioligand | – | 10 µM | 83 | CCOC(=O)[C@@]12C[C@@H]1[C@@H](n1cnc3c(NCCCCCCc4ccccc4)nc(C#Cc4ccc(Cl)s4)nc31)[C@H](O)[C@@H]2O |
| MPO | enzyme activity, inhibitor, fluorescence | – | 0.3704 µM | 98.6 | NC/C(=C\F)COc1cccc(Cn2c(=S)[nH]c(=O)c3[nH]cnc32)c1 |
| Interferon-induced, double-stranded RNA-activated protein kinase (EIF2AK2, Homo sapiens, UniProt P19525) | enzyme activity, inhibitor | – | 0.2 µM | 7.44 | C#Cc1cc(-c2cc(Nc3nc(N[C@@H](C)c4ccc(F)cn4)ncc3Cl)n[nH]2)ccc1C=O |
| MPO | enzyme activity, inhibitor, fluorescence | – | 15 µM | 98.2 | COc1ccc(Cl)cc1-c1cc(=O)[nH]c(=S)n1CC(N)=O |
| SLC6A2 | ligand displacement, radioligand | – | 10 µM | 50 | CCOC(=O)C12CC1C(n1ccc3c(NCCCc4ccccc4)nc(C#Cc4ccc(Cl)s4)nc31)C(O)C2O (stereo not drawn) |
| Oprk1 | ligand displacement, radioligand | – | 10 µM | 64.5 | CC(C)[C@H](CN1CCc2ccccc2C1)NC(=O)c1ccc([N+](=O)[O-])s1 |
| SLC6A2 | ligand displacement, radioligand | – | 10 µM | 78 | CCOC(=O)[C@@]12C[C@@H]1[C@@H](n1cnc3c(NCc4cccc(Cl)c4)nc(C#Cc4ccc(Cl)s4)nc31)[C@H](O)[C@@H]2O |
| Serine/threonine-protein kinase WNK4 (WNK4, Homo sapiens, UniProt Q96J92) | enzyme activity, inhibitor | – | 0.1 µM | 1.12 | Cc1cc(O)c(-c2ccc([C@@H](C)CN(C)C)cc2)c2c1[nH]c(=O)c1sccc12 |
| Oprk1 | ligand displacement, radioligand | – | 10 µM | 22.7 | CC(C)[C@@H](CN1CCc2ccccc2C1)NC(=O)C=Cc1ccccc1 |
| SLC6A2 | ligand displacement, radioligand | – | 10 µM | 28 | N#CC[C@@]12C[C@@H]1[C@@H](n1cnc3c(NC4CC4)nc(C#Cc4ccc(Cl)s4)nc31)[C@H](O)[C@@H]2O |
| Oprk1 | ligand displacement, radioligand | – | 10 µM | 72.2 | CC(C)[C@H](CN1CCc2ccccc2C1)NC(=O)c1cccc(-c2ccccc2)c1 |
| Neuronal acetylcholine receptor; alpha3/beta4 (Homo sapiens, UniProt P30926+P32297) | cell-free assay | – | 10 µM | -4 | Cc1cc(F)cc2c(CCC(=O)N[C@@H]3C(=O)NC[C@H]3O)c(-c3ccc(F)cc3)[nH]c12 |
| SLC6A2 | transporter uptake, inhibitor, radiometric | HEK293 | 10 µM | 1 | CCOC(=O)[C@@]12C[C@@H]1[C@@H](n1cnc3c(NCCCCCc4ccccc4)nc(C#Cc4ccccc4)nc31)[C@H](O)[C@@H]2O |
| Oprk1 | ligand displacement, radioligand | – | 10 µM | 69.4 | CC(C)[C@H](CN1CCc2ccccc2C1)NC(=O)c1c(Cl)cncc1Cl |
| SLC6A2 | ligand displacement, radioligand | – | 10 µM | 15 | CCOC(=O)[C@@]12C[C@@H]1[C@@H](n1cnc3c(NCCO)nc(C#Cc4ccc(Cl)s4)nc31)[C@H](O)[C@@H]2O |
| Oprk1 | ligand displacement, radioligand | – | 10 µM | 75.7 | CC(C)[C@@H](CN1CCc2ccccc2C1)NC(=O)c1ccc(F)cc1 |
